# From ChEMBL document CHEMBL1138415, “Analogues of the dopamine D2 receptor antagonist L741,626: Binding, function, and SAR” (Bioorg Med Chem Lett, 2007)
# Biological target: T1, D(2) dopamine receptor (Homo sapiens, UniProt P14416)
# Assay: Displacement of [125I]IABN from human dopamine D2L receptor expressed in HEK293 cells
# Assay type: cell-based
# T1 sequence (P14416 whole entry): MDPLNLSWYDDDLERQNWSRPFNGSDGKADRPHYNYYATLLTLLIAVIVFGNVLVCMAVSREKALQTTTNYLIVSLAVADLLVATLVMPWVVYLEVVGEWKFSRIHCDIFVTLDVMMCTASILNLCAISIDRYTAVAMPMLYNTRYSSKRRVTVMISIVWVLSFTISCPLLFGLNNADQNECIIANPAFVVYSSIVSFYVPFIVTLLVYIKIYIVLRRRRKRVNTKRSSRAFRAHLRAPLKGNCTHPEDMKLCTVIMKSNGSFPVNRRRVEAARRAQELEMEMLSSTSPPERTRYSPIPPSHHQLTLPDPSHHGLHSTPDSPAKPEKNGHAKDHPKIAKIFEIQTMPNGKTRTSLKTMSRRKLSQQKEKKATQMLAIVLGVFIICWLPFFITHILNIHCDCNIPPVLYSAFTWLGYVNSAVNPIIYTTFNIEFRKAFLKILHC
row,Structure (SMILES),Ki [nM]
1,OC1(c2ccc(Cl)c(Cl)c2)CCN(Cc2n[nH]c3ccccc23)CC1,438
2,OC1(c2ccc(Cl)cc2)CCN(Cc2coc3ccccc23)CC1,21
3,CCCCCCOc1ccc(C2(O)CCN(Cc3c[nH]c4ccccc34)CC2)cc1,159
4,COc1ccc2[nH]cc(CN3CCC(O)(c4ccc(SC)cc4)CC3)c2c1,5.5
5,C=CCOC1(c2ccc(Cl)cc2)CCN(Cc2c[nH]c3ccccc23)CC1,165
6,CC1(c2ccc(Cl)cc2)CCN(Cc2c[nH]c3ccccc23)CC1,992
7,OC1(c2cccc(C(F)(F)F)c2)CCN(Cc2c[nH]c3ccccc23)CC1,106
8,Cc1[nH]c2ccccc2c1CN1CCC(O)(c2ccc(Cl)cc2)CC1,15.4
9,NC1(c2ccc(Cl)cc2)CCN(Cc2c[nH]c3ccccc23)CC1,184
10,N#CC1(c2ccc(Cl)cc2)CCN(Cc2c[nH]c3ccccc23)CC1,199
11,OC1(c2ccc(-c3ccccc3)cc2)CCN(Cc2c[nH]c3ccccc23)CC1,98.4
12,FC1(c2ccc(Cl)cc2)CCN(Cc2c[nH]c3ccccc23)CC1,120
13,Cn1cc(CN2CCC(O)(c3ccc(Cl)cc3)CC2)c2ccccc21,29.6
14,COc1ccc(C2(O)CCN(Cc3c[nH]c4ccccc34)CC2)cc1,177
15,CSc1ccc(C2(O)CCN(Cc3coc4ccccc34)CC2)cc1,54
16,CSc1ccc(C2(O)CCN(Cc3c[nH]c4ccccc34)CC2)cc1,23.9
17,OC1(c2cccc(Cl)c2Cl)CCN(Cc2c[nH]c3ccccc23)CC1,26.1
18,CC(=O)NC1(c2ccc(Cl)cc2)CCN(Cc2c[nH]c3ccccc23)CC1,83.1

# Species on record: Homo sapiens
# Assay: Selectivity for human dopamine D2L receptor over human dopamine D3 receptor
row,Structure (SMILES),Ratio Ki
1,OC1(c2ccc(Cl)c(Cl)c2)CCN(Cc2n[nH]c3ccccc23)CC1,0.4
2,OC1(c2ccc(Cl)cc2)CCN(Cc2coc3ccccc23)CC1,3
3,CCCCCCOc1ccc(C2(O)CCN(Cc3c[nH]c4ccccc34)CC2)cc1,12
4,COc1ccc2[nH]cc(CN3CCC(O)(c4ccc(SC)cc4)CC3)c2c1,105
5,C=CCOC1(c2ccc(Cl)cc2)CCN(Cc2c[nH]c3ccccc23)CC1,4
6,CC1(c2ccc(Cl)cc2)CCN(Cc2c[nH]c3ccccc23)CC1,2
7,OC1(c2cccc(C(F)(F)F)c2)CCN(Cc2c[nH]c3ccccc23)CC1,5
8,Cc1[nH]c2ccccc2c1CN1CCC(O)(c2ccc(Cl)cc2)CC1,3
9,NC1(c2ccc(Cl)cc2)CCN(Cc2c[nH]c3ccccc23)CC1,2
10,N#CC1(c2ccc(Cl)cc2)CCN(Cc2c[nH]c3ccccc23)CC1,3
11,OC1(c2ccc(-c3ccccc3)cc2)CCN(Cc2c[nH]c3ccccc23)CC1,5
12,FC1(c2ccc(Cl)cc2)CCN(Cc2c[nH]c3ccccc23)CC1,2
13,Cn1cc(CN2CCC(O)(c3ccc(Cl)cc3)CC2)c2ccccc21,8
14,COc1ccc(C2(O)CCN(Cc3c[nH]c4ccccc34)CC2)cc1,12
15,CSc1ccc(C2(O)CCN(Cc3coc4ccccc34)CC2)cc1,3
16,CSc1ccc(C2(O)CCN(Cc3c[nH]c4ccccc34)CC2)cc1,27
17,OC1(c2cccc(Cl)c2Cl)CCN(Cc2c[nH]c3ccccc23)CC1,10
18,CC(=O)NC1(c2ccc(Cl)cc2)CCN(Cc2c[nH]c3ccccc23)CC1,2

# Biological target: T2, D(3) dopamine receptor (Homo sapiens, UniProt P35462)
# T2 sequence (P35462 whole entry): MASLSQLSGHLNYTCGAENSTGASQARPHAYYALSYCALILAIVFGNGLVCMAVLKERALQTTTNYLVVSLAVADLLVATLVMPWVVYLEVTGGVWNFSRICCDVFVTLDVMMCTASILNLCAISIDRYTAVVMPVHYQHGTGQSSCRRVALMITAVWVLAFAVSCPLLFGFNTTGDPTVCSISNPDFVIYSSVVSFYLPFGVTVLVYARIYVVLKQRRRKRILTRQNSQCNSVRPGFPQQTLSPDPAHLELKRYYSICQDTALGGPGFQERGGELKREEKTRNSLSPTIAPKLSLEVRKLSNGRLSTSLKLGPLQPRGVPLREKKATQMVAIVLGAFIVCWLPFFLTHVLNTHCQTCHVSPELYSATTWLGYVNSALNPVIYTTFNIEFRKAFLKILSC
# Assay: Displacement of [125I]IABN from human dopamine D3 receptor expressed in HEK293 cells
# Assay type: cell-based
row,Structure (SMILES),Ki [nM]
1,OC1(c2ccc(Cl)cc2)CCN(Cc2c[nH]c3ccccc23)CC1,163
2,OC1(c2ccc(Cl)c(Cl)c2)CCN(Cc2n[nH]c3ccccc23)CC1,156
3,OC1(c2ccc(Cl)cc2)CCN(Cc2coc3ccccc23)CC1,53
4,CCCCCCOc1ccc(C2(O)CCN(Cc3c[nH]c4ccccc34)CC2)cc1,1950
5,COc1ccc2[nH]cc(CN3CCC(O)(c4ccc(SC)cc4)CC3)c2c1,580
6,C=CCOC1(c2ccc(Cl)cc2)CCN(Cc2c[nH]c3ccccc23)CC1,718
7,CC1(c2ccc(Cl)cc2)CCN(Cc2c[nH]c3ccccc23)CC1,2100
8,OC1(c2cccc(C(F)(F)F)c2)CCN(Cc2c[nH]c3ccccc23)CC1,570
9,Cc1[nH]c2ccccc2c1CN1CCC(O)(c2ccc(Cl)cc2)CC1,44.1
10,NC1(c2ccc(Cl)cc2)CCN(Cc2c[nH]c3ccccc23)CC1,382
11,N#CC1(c2ccc(Cl)cc2)CCN(Cc2c[nH]c3ccccc23)CC1,684
12,OC1(c2ccc(-c3ccccc3)cc2)CCN(Cc2c[nH]c3ccccc23)CC1,467
13,FC1(c2ccc(Cl)cc2)CCN(Cc2c[nH]c3ccccc23)CC1,211
14,Cn1cc(CN2CCC(O)(c3ccc(Cl)cc3)CC2)c2ccccc21,238
15,COc1ccc(C2(O)CCN(Cc3c[nH]c4ccccc34)CC2)cc1,2130
16,CSc1ccc(C2(O)CCN(Cc3coc4ccccc34)CC2)cc1,139
17,CSc1ccc(C2(O)CCN(Cc3c[nH]c4ccccc34)CC2)cc1,638
18,OC1(c2cccc(Cl)c2Cl)CCN(Cc2c[nH]c3ccccc23)CC1,273
19,CC(=O)NC1(c2ccc(Cl)cc2)CCN(Cc2c[nH]c3ccccc23)CC1,193

# Biological target: T1, D(2) dopamine receptor
# Assay: Antagonist activity at human dopamine D2 receptor expressed in CHO cells assessed as inhibition of quinpirole stimulated mitogenesis
# Assay type: functional, cell-based
# Method in brief: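 Functional mitogenesis assay in CHO cells transfected with human D2 receptor; antagonism measured as inhibition of quinpirole-stimulated mitogenesis (agonism tested as stimulation); EC50 reported; run via NIDA CTDP contract protocol.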
row,Structure (SMILES),EC50 [nM]
1,CCCCCCOc1ccc(C2(O)CCN(Cc3c[nH]c4ccccc34)CC2)cc1,216
2,CC1(c2ccc(Cl)cc2)CCN(Cc2c[nH]c3ccccc23)CC1,314
3,OC1(c2cccc(C(F)(F)F)c2)CCN(Cc2c[nH]c3ccccc23)CC1,69.1
4,Cc1[nH]c2ccccc2c1CN1CCC(O)(c2ccc(Cl)cc2)CC1,2.13
5,N#CC1(c2ccc(Cl)cc2)CCN(Cc2c[nH]c3ccccc23)CC1,225
6,Cn1cc(CN2CCC(O)(c3ccc(Cl)cc3)CC2)c2ccccc21,20
7,OC1(c2cccc(Cl)c2Cl)CCN(Cc2c[nH]c3ccccc23)CC1,34.3
8,CC(=O)NC1(c2ccc(Cl)cc2)CCN(Cc2c[nH]c3ccccc23)CC1,24.8

# Biological target: T3, D(4) dopamine receptor (Homo sapiens, UniProt P21917)
# T3 sequence (P21917 whole entry): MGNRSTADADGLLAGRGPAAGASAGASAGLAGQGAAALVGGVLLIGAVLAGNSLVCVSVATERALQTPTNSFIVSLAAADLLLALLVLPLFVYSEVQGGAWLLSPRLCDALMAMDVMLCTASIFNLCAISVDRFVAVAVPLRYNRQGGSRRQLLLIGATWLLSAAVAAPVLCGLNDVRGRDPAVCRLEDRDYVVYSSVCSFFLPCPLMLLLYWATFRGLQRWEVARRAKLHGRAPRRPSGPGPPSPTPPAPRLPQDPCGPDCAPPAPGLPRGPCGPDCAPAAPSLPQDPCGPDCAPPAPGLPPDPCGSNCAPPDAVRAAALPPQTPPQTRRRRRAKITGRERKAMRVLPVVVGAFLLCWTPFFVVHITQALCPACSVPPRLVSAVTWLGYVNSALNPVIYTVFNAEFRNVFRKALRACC
# Assay: Displacement of [125I]IABN from human dopamine D4 receptor expressed in HEK293 cells
# Assay type: cell-based
# Method in brief: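 Competition binding on HEK 293 cells transfected with human D2L or D4 dopamine receptors; radioligand [125I]IABN displaced by test ligand; Ki values derived.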
row,Structure (SMILES),Ki [nM]
1,OC1(c2ccc(Cl)cc2)CCN(Cc2c[nH]c3ccccc23)CC1,1520
2,OC1(c2ccc(Cl)c(Cl)c2)CCN(Cc2n[nH]c3ccccc23)CC1,677
3,OC1(c2ccc(Cl)cc2)CCN(Cc2coc3ccccc23)CC1,404
4,CCCCCCOc1ccc(C2(O)CCN(Cc3c[nH]c4ccccc34)CC2)cc1,1490
5,COc1ccc2[nH]cc(CN3CCC(O)(c4ccc(SC)cc4)CC3)c2c1,567
6,C=CCOC1(c2ccc(Cl)cc2)CCN(Cc2c[nH]c3ccccc23)CC1,1190
7,CC1(c2ccc(Cl)cc2)CCN(Cc2c[nH]c3ccccc23)CC1,2750
8,OC1(c2cccc(C(F)(F)F)c2)CCN(Cc2c[nH]c3ccccc23)CC1,3750
9,Cc1[nH]c2ccccc2c1CN1CCC(O)(c2ccc(Cl)cc2)CC1,2990
10,NC1(c2ccc(Cl)cc2)CCN(Cc2c[nH]c3ccccc23)CC1,2290
11,N#CC1(c2ccc(Cl)cc2)CCN(Cc2c[nH]c3ccccc23)CC1,2270
12,OC1(c2ccc(-c3ccccc3)cc2)CCN(Cc2c[nH]c3ccccc23)CC1,129
13,FC1(c2ccc(Cl)cc2)CCN(Cc2c[nH]c3ccccc23)CC1,365
14,Cn1cc(CN2CCC(O)(c3ccc(Cl)cc3)CC2)c2ccccc21,5140
15,COc1ccc(C2(O)CCN(Cc3c[nH]c4ccccc34)CC2)cc1,679
16,CSc1ccc(C2(O)CCN(Cc3coc4ccccc34)CC2)cc1,153
17,CSc1ccc(C2(O)CCN(Cc3c[nH]c4ccccc34)CC2)cc1,319
18,OC1(c2cccc(Cl)c2Cl)CCN(Cc2c[nH]c3ccccc23)CC1,1550
19,CC(=O)NC1(c2ccc(Cl)cc2)CCN(Cc2c[nH]c3ccccc23)CC1,348

# Species on record: Homo sapiens
# Assay: Selectivity for human dopamine D2L receptor over human dopamine D4 receptor
row,Structure (SMILES),Ratio Ki
1,OC1(c2ccc(Cl)c(Cl)c2)CCN(Cc2n[nH]c3ccccc23)CC1,2
2,OC1(c2ccc(Cl)cc2)CCN(Cc2coc3ccccc23)CC1,19
3,CCCCCCOc1ccc(C2(O)CCN(Cc3c[nH]c4ccccc34)CC2)cc1,9
4,COc1ccc2[nH]cc(CN3CCC(O)(c4ccc(SC)cc4)CC3)c2c1,103
5,C=CCOC1(c2ccc(Cl)cc2)CCN(Cc2c[nH]c3ccccc23)CC1,7
6,CC1(c2ccc(Cl)cc2)CCN(Cc2c[nH]c3ccccc23)CC1,3
7,OC1(c2cccc(C(F)(F)F)c2)CCN(Cc2c[nH]c3ccccc23)CC1,35
8,Cc1[nH]c2ccccc2c1CN1CCC(O)(c2ccc(Cl)cc2)CC1,194
9,NC1(c2ccc(Cl)cc2)CCN(Cc2c[nH]c3ccccc23)CC1,12
10,N#CC1(c2ccc(Cl)cc2)CCN(Cc2c[nH]c3ccccc23)CC1,11
11,OC1(c2ccc(-c3ccccc3)cc2)CCN(Cc2c[nH]c3ccccc23)CC1,1
12,FC1(c2ccc(Cl)cc2)CCN(Cc2c[nH]c3ccccc23)CC1,3
13,Cn1cc(CN2CCC(O)(c3ccc(Cl)cc3)CC2)c2ccccc21,174
14,COc1ccc(C2(O)CCN(Cc3c[nH]c4ccccc34)CC2)cc1,4
15,CSc1ccc(C2(O)CCN(Cc3coc4ccccc34)CC2)cc1,3
16,CSc1ccc(C2(O)CCN(Cc3c[nH]c4ccccc34)CC2)cc1,13
17,OC1(c2cccc(Cl)c2Cl)CCN(Cc2c[nH]c3ccccc23)CC1,59
18,CC(=O)NC1(c2ccc(Cl)cc2)CCN(Cc2c[nH]c3ccccc23)CC1,4

# Biological target: T2, D(3) dopamine receptor
# Assay: Antagonist activity at human dopamine D3 receptor expressed in CHO cells assessed as inhibition of quinpirole stimulated mitogenesis
# Assay type: functional, cell-based
row,Structure (SMILES),EC50 [nM]
1,OC1(c2ccc(Cl)cc2)CCN(Cc2c[nH]c3ccccc23)CC1,90.4
2,CC1(c2ccc(Cl)cc2)CCN(Cc2c[nH]c3ccccc23)CC1,347
3,Cc1[nH]c2ccccc2c1CN1CCC(O)(c2ccc(Cl)cc2)CC1,20.2
4,Cn1cc(CN2CCC(O)(c3ccc(Cl)cc3)CC2)c2ccccc21,98.6
5,OC1(c2cccc(Cl)c2Cl)CCN(Cc2c[nH]c3ccccc23)CC1,232
